Measurements taken from ChEMBL document CHEMBL5653631, “A Potent and Selective ULK1 Inhibitor Suppresses Autophagy and Sensitizes Cancer Cells to Nutrient Stress” (iScience, 2018).

Assays:
[1] = biological target: T1, Eukaryotic translation initiation factor 2-alpha kinase 3 (Homo sapiens) (UniProt Q9NZJ5); assay: Inhibition of human recombinant PEK at 40 nM in presence of ATP by radiometric assay relative to control
T1 sequence (whole entry): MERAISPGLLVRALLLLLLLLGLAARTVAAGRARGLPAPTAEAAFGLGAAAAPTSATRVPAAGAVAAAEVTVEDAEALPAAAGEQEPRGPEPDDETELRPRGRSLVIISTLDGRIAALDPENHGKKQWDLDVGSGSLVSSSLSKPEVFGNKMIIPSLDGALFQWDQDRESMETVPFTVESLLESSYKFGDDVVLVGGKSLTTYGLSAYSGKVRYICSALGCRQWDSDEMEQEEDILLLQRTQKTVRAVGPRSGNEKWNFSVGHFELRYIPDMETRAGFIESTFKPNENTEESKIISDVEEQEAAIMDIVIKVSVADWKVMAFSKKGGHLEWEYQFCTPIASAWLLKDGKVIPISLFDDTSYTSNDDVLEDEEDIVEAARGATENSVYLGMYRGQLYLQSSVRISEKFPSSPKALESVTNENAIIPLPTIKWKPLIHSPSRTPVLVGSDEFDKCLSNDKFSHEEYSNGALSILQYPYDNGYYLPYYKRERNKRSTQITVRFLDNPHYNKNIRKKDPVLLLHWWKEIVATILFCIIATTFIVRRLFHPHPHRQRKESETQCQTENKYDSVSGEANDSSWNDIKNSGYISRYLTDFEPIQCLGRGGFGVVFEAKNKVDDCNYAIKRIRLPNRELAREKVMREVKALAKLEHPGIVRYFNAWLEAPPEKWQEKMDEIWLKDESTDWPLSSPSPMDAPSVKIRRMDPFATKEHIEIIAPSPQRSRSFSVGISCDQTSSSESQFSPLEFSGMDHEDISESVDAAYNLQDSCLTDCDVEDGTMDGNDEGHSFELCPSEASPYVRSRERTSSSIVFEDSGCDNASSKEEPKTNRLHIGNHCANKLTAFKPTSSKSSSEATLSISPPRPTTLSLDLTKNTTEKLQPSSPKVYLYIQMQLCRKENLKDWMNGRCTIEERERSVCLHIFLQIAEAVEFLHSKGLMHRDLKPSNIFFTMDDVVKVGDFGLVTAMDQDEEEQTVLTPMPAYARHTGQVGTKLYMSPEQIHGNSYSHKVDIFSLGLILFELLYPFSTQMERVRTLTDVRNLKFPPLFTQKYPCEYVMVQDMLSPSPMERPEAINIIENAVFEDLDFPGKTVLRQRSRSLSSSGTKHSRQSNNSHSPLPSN

[2] = biological target: T2, Serine/threonine-protein kinase BRSK1 (Homo sapiens) (UniProt Q8TDC3); assay: Inhibition of human recombinant BRSK1 at 500 nM related to control ULK1
T2 sequence (whole entry): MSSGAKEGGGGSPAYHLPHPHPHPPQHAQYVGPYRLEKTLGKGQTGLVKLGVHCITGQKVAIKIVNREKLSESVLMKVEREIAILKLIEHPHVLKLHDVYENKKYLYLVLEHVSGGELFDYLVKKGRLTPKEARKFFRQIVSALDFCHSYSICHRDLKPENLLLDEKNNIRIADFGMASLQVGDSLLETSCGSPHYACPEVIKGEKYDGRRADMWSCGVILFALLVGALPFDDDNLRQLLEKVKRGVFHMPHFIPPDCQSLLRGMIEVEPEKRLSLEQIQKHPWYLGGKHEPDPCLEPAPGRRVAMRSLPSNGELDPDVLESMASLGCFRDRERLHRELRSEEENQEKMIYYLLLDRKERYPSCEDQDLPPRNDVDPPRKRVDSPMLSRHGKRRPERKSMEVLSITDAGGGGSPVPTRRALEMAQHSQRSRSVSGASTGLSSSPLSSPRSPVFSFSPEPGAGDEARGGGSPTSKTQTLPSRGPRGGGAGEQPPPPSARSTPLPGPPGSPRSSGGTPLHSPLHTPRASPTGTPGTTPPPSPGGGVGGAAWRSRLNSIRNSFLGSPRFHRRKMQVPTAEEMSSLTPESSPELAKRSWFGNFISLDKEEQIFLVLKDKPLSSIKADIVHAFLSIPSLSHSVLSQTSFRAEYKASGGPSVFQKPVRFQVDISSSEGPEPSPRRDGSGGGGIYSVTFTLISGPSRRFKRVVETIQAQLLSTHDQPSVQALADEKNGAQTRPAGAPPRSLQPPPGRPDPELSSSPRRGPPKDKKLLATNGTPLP
How it was run: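 Recombinant human kinase panel (327 kinases) run as radiometric activity assays, each kinase in duplicate at one compound concentration. Activity remaining expressed relative to vehicle control; percent inhibition taken as 100% minus % activity remaining.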

[3] = biological target: T3, Serine/threonine-protein kinase DCLK3 (Homo sapiens) (UniProt Q9C098); assay: Inhibition of human recombinant DCAMKL3 at 500 nM related to control ULK1
T3 sequence (whole entry): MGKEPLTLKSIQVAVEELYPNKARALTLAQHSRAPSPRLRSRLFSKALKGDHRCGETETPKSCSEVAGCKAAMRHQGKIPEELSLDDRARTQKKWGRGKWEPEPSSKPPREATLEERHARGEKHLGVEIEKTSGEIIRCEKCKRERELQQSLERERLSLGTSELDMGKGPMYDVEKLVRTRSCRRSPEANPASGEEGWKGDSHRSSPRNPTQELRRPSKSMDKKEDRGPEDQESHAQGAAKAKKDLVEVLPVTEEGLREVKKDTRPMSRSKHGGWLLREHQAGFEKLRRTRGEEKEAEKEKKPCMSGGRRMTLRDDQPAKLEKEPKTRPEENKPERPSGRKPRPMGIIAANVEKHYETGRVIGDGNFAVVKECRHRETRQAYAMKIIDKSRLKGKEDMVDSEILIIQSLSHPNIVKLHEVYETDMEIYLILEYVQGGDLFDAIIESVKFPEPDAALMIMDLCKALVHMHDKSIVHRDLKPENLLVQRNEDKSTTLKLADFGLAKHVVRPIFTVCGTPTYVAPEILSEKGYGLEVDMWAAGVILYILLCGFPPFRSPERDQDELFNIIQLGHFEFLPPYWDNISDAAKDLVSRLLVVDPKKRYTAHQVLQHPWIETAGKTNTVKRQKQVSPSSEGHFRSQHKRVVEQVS

[4] = biological target: Ribosomal protein S6 kinase alpha-1 (Homo sapiens) (UniProt Q15418); assay: Inhibition of human recombinant RSK1 at 15 nM in presence of ATP by radiometric assay relative to control
[5] = biological target: RAF proto-oncogene serine/threonine-protein kinase (Homo sapiens) (UniProt P04049); assay: Inhibition of human recombinant RAF1 at 15 nM related to control ULK1
RAF proto-oncogene serine/threonine-protein kinase (Homo sapiens), sequence (P04049 whole entry): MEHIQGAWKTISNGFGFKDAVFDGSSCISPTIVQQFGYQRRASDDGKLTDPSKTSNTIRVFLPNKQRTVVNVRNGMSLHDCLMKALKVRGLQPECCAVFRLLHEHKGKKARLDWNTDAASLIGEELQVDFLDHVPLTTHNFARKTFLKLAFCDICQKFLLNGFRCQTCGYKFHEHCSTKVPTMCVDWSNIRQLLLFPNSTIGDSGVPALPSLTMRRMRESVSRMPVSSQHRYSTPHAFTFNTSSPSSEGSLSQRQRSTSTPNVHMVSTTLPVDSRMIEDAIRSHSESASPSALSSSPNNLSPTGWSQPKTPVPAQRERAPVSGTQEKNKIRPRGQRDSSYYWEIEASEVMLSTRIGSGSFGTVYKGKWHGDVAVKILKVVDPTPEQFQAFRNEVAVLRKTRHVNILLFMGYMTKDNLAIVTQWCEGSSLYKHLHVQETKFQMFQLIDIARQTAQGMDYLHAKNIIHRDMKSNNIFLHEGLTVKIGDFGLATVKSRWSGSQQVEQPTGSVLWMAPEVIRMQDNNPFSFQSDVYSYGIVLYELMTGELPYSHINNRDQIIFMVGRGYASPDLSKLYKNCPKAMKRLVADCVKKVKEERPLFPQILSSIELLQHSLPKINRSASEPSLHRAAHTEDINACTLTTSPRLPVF

Ribosomal protein S6 kinase alpha-1 (Homo sapiens), sequence (Q15418 whole entry): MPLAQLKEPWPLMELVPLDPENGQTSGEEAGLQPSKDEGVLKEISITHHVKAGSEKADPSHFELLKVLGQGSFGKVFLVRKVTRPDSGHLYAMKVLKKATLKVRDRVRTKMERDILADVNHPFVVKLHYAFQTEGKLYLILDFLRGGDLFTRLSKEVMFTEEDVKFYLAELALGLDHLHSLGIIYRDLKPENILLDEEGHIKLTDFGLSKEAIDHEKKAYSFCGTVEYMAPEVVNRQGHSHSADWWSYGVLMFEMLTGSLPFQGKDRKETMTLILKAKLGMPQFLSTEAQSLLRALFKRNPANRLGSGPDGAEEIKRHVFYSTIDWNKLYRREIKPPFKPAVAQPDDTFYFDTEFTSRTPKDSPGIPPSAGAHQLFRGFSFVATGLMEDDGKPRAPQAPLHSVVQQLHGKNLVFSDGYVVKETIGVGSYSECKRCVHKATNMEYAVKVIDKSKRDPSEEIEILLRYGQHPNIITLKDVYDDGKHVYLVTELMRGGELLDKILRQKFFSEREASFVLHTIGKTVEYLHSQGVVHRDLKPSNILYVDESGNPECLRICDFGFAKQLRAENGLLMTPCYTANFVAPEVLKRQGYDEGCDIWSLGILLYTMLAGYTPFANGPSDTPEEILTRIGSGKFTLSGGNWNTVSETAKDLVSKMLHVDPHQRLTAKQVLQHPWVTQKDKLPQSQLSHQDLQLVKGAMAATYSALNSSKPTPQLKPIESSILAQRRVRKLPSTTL

O=C(N[C@@H](C1CC1)C(F)(F)F)c1cc(-c2cnn3cc(-c4ccc(F)cc4)cnc23)cs1
inhibition [1]: 0%

CNC(=O)c1ccccc1Oc1nc(Nc2cc(OC)c(OC)c(OC)c2)ncc1Br
fold change (FC) [2]: 0.03
fold change (FC) [3]: 0

CC(C)[C@H](NC(=O)c1cc(-c2cnn3cc(-c4ccc(OCCN5CCCCC5)cc4)cnc23)cs1)C(F)(F)F
inhibition [4]: 23%
fold change (FC) [5]: 0.09
